Results taken from ChEMBL document CHEMBL5528013 (Eur J Med Chem, 2024).
The source made the active and inactive calls. The rule behind the calls is not given here.

Assays:
MOLM-14 [1] = type: functional, cell-based; conditions: Homo sapiens, MOLM-14, 72 h
MOLM-14 [2] = assay: Antiproliferative activity against human MOLM-14 cells harboring FLT3-D835Y mutant assessed as inhibition of cell growth incubated for 72 hrs by resazurin dye based assay; type: functional; conditions: MOLM-14, 72 h
Method in brief: (§1)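 Logarithmic-phase cells were seeded at 5000 per well and treated 24 h later, in triplicate, with various concentrations for 72 h. MOLM14 lines were grown in RPMI with 10 % FBS, and other lines per provider instructions, all at 37 °C and 5 % CO2. Resazurin was then added for 4–6 h and fluorescence read. GI50 was taken from percent growth versus DMSO control, fitted with a variable-slope normalized-response model; at least three runs.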

[3] = target: T1, Receptor-type tyrosine-protein kinase FLT3 (Homo sapiens, UniProt P36888); assay: Inhibition of FLT3 (unknown origin) by bioluminescent ADP-Glo assay
T1 sequence (P36888 whole entry): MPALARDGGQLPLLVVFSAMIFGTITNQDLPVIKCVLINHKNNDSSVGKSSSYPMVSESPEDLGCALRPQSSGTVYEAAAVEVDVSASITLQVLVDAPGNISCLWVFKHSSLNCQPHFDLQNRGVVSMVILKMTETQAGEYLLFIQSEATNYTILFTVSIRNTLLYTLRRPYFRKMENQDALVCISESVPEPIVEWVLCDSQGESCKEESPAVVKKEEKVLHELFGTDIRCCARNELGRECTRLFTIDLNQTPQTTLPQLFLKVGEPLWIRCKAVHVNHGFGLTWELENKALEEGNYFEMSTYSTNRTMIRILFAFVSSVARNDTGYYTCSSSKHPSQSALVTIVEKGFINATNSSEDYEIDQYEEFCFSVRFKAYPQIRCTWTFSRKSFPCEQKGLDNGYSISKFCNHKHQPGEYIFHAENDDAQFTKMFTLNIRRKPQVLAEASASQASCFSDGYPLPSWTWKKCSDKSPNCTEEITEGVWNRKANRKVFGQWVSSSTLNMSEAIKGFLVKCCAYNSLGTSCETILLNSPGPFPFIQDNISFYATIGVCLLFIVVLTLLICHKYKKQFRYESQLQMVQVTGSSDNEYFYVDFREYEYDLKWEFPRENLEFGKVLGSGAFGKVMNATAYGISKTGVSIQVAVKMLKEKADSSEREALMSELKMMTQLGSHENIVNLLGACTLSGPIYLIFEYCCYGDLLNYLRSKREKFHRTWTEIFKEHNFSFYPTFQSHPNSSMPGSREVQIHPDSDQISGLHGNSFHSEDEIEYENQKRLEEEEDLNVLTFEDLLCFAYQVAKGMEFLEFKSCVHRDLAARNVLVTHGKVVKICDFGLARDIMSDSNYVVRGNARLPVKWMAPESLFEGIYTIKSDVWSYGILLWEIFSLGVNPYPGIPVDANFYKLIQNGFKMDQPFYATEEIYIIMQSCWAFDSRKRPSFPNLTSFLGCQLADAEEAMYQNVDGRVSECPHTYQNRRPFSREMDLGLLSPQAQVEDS

MDA-MB-231 = assay: Antiproliferative activity against human MDA-MB-231 cells lacking FLT3 activating mutations assessed as inhibition of cell growth incubated for 72 hrs by resazurin dye based assay; type: functional; conditions: MDA-MB-231, 72 h; method in brief: as §1
MOLM-14 [4] = assay: Antiproliferative activity against human MOLM-14 cells assessed as inhibition of cell growth incubated for 72 hrs by resazurin dye based assay; type: functional; conditions: MOLM-14, 72 h; method in brief: as §1
[5] = Cytotoxicity against HEK293 cells lacking FLT3 activating mutations assessed as inhibition of cell growth incubated for 72 hrs by resazurin dye based assay; type: toxicity; conditions: human; method in brief: as §1
K562 = assay: Antiproliferative activity against human K562 cells assessed as inhibition of cell growth incubated for 72 hrs by resazurin dye based assay; type: functional; conditions: K562, 72 h; method in brief: as §1
[6] = target: High affinity nerve growth factor receptor (Homo sapiens) (UniProt P04629); assay: Inhibition of TRKA (unknown origin) at 4.5 nM incubated for 1 hr by KINOMEscan analysis relative to control
High affinity nerve growth factor receptor (Homo sapiens), sequence (P04629 33-796 limits assumed): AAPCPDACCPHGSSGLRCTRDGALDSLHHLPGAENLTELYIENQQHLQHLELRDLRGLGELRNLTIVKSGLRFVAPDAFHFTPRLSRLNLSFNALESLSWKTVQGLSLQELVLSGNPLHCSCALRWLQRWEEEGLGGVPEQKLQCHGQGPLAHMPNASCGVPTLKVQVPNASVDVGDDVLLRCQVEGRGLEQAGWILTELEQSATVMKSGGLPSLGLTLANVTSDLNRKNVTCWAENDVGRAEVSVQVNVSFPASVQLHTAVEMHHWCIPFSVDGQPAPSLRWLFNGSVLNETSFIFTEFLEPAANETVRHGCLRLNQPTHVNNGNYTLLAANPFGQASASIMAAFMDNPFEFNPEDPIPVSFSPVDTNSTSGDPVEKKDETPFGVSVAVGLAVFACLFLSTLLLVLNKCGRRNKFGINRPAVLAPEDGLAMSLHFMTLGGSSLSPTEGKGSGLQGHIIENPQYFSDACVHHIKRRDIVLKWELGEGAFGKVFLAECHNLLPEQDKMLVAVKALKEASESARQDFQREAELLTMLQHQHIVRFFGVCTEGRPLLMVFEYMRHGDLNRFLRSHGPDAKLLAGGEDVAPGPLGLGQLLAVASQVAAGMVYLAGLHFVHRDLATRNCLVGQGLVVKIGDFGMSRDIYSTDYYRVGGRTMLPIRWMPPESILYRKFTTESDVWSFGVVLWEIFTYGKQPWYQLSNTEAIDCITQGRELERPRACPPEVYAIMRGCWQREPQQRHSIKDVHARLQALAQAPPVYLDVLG
Method in brief: (§2)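 Competition binding panel: DNA-tagged kinases combined with beads carrying immobilized biotinylated ligand and test compound in binding buffer (20 % SeaBlock, 0.17x PBS, 0.05 % Tween 20, 6 mM DTT). Compound diluted from 100x DMSO stocks. Incubated 1 h at room temperature with shaking, then washed. Bound kinase eluted with non-biotinylated ligand for 30 min. Kinase in eluate quantified by qPCR.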

MOLM-14 [7] = assay: Inhibition of ERK phosphorylation in human MOLM-14 cells at 1 times IC50 incubated for 2 hrs by Western blot analysis; type: cell-based
[8] = target: Mast/stem cell growth factor receptor Kit (Homo sapiens, UniProt P10721); assay: Binding affinity to KIT (unknown origin) at 4.5 nM incubated for 1 hr by KINOMEscan analysis; conditions: 0.0045 µM; method in brief: as §2
Mast/stem cell growth factor receptor Kit, sequence (P10721 whole entry): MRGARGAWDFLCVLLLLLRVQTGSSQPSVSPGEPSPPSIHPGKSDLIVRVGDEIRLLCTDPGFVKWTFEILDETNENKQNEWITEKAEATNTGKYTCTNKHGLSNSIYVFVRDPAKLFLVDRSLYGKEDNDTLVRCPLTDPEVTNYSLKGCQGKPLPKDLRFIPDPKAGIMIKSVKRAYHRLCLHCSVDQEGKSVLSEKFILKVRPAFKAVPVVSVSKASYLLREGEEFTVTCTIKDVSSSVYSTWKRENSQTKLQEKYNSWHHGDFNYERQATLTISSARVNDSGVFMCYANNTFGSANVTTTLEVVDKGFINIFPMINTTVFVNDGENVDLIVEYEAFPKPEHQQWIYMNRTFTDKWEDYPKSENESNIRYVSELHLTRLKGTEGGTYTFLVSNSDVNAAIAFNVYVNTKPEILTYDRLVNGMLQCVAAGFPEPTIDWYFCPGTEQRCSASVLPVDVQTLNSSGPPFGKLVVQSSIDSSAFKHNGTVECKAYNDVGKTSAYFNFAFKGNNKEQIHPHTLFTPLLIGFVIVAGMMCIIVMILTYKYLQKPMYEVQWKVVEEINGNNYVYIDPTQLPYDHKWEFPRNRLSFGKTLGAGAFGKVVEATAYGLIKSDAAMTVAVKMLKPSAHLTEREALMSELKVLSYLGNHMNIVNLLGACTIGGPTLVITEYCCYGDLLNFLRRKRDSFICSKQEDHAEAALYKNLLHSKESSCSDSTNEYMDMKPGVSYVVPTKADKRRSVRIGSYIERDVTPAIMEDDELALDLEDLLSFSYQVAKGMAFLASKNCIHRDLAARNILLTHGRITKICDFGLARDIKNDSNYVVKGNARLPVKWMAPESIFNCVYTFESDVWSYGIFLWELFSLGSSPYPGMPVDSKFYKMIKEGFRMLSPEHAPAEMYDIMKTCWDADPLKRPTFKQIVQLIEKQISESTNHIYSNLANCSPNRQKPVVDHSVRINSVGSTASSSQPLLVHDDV

MOLM-14 [9] = assay: Inhibition of ERK phosphorylation in human MOLM-14 cells harboring FLT3 D835Y mutant at 10 times IC50 incubated for 2 hrs by Western blot analysis relative to control; type: cell-based
MOLM-14 [10] = assay: Inhibition of ERK phosphorylation in human MOLM-14 cells harboring FLT3 D835Y mutant at 1 times IC50 incubated for 2 hrs by Western blot analysis; type: cell-based
MOLM-14 [11] = type: cell-based; conditions: Homo sapiens, time 2.0 hrs
MOLM-14 [12] = assay: Inhibition of ERK phosphorylation in human MOLM-14 cells at 10 times IC50 incubated for 2 hrs by Western blot analysis relative to control; type: cell-based
[13] = target: Receptor-type tyrosine-protein kinase FLT3 (Homo sapiens) (UniProt P36888); conditions: dose 4.5 nM, time 1.0 hrs

**Q.** Which IC50 (MOLM-14 [1]) does the source give for Cn1cc(-c2ccn3c(-c4cccc(Nc5cccc(C(C)(C)C)c5)n4)cnc3c2)cn1 here?
**A.** The IC50 was 412 nM.

**Q.** What about the IC50 (MOLM-14 [2]) of the same molecule?
**A.** Its IC50 is 265 nM.

**Q.** And the IC50 [3]?
**A.** Its IC50 is 288 nM.

**Q.** And the IC50 (MDA-MB-231)?
**A.** The IC50 was greater than 1000 nM.

**Q.** What about the IC50 (MOLM-14 [4]) of the same molecule?
**A.** The IC50 was 154 nM.

**Q.** What about the IC50 at 72 h [5] of the same molecule?
**A.** The IC50 at 72 h was 993 nM.

**Q.** And the IC50 (K562)?
**A.** Its IC50 is greater than 1000 nM.

**Q.** Which IC50 (MOLM-14 [1]) does the source give for Cn1cc(-c2ccn3c(-c4cccc(Nc5ccc(S(C)(=O)=O)cc5)n4)cnc3c2)cn1 here?
**A.** Its IC50 is 8.34 nM.

**Q.** And the inhibition [6]?
**A.** Its inhibition is greater than 65%.

**Q.** What about the inhibition (MOLM-14 [7]) of the same molecule?
**A.** The inhibition was “Active”.

**Q.** And the “inhibition (INH)” value [8]?
**A.** Its value is “Not Active”.

**Q.** And the IC50 (MOLM-14 [2])?
**A.** The IC50 was 3.16 nM.

**Q.** What about the inhibition (MOLM-14 [9]) of the same molecule?
**A.** Its inhibition is 100%.

**Q.** And the inhibition (MOLM-14 [10])?
**A.** The inhibition was “Active”.

**Q.** What about the IC50 [3] of the same molecule?
**A.** Its IC50 is 7.94 nM.

**Q.** And the IC50 (MDA-MB-231)?
**A.** The IC50 was greater than 1000 nM.

**Q.** What about the IC50 (MOLM-14 [4]) of the same molecule?
**A.** Its IC50 is 4.55 nM.

**Q.** What about the inhibition (MOLM-14 [11]) of the same molecule?
**A.** The inhibition was “Active”.

**Q.** What about the IC50 at 72 h [5] of the same molecule?
**A.** Its IC50 at 72 h is greater than 1000 nM.

**Q.** And the IC50 (K562)?
**A.** The IC50 was greater than 1000 nM.

**Q.** What about the inhibition (MOLM-14 [12]) of the same molecule?
**A.** Its inhibition is 100%.

**Q.** And the inhibition [13]?
**A.** Its inhibition is greater than 65%.
